Data published in ChEMBL document CHEMBL1137361, “WB4101-related compounds: new, subtype-selective alpha1-adrenoreceptor antagonists (or inverse agonists?)” (J Med Chem, 2006).

Key:
[1] = molecular target: Alpha adrenergic receptor 1A and 1B (Rattus norvegicus) (UniProt P15823+P43140); assay: Selectivity for Sprague-Dawley rat adrenergic alpha 1B receptor over adrenergic alpha 1A receptor; format: functional
[2] = molecular target: T1, Alpha-1A adrenergic receptor (Rattus norvegicus, UniProt P43140); assay: Activity at adrenergic alpha 1A receptor assessed as antagonism of noradrenaline-induced contraction of Sprague-Dawley rat vas deferens; format: functional, tissue-based; details: read-out: pA2 (converted)
T1 sequence (P43140 whole entry): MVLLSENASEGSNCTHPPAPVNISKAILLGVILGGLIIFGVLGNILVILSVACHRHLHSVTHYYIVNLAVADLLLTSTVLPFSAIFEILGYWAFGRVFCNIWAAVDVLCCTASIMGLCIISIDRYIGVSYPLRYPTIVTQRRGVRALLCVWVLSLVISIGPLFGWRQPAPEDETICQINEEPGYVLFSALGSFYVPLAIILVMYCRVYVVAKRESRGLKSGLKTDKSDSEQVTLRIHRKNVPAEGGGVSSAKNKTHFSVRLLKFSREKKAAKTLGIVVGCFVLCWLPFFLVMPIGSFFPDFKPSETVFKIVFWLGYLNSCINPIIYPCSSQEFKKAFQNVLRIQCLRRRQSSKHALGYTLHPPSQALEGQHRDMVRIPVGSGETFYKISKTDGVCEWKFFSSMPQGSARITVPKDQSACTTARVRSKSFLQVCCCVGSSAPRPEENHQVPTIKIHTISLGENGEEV
Method in brief: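 Rat vas deferens, prostatic portion. Contraction was induced with (-)-noradrenaline, and blocking activity was measured as antagonism of that contraction.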

[3] = molecular target: T2, 5-hydroxytryptamine receptor 1A (Rattus norvegicus, UniProt P19327); assay: Displacement of [3H]8-OH-DPAT from 5-HT1A receptor in rat hippocampus; format: tissue-based
T2 sequence (P19327 whole entry): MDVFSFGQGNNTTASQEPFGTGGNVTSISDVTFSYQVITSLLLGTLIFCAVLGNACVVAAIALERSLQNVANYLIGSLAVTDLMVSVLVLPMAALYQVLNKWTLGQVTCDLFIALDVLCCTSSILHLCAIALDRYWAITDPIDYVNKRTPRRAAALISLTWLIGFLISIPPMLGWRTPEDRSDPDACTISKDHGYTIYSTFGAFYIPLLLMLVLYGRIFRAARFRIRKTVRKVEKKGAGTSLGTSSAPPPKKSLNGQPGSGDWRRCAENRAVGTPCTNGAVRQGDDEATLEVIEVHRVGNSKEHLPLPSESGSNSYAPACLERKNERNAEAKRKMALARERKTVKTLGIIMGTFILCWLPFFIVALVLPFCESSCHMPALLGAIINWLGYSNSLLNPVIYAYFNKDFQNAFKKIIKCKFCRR
Method in brief: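 Radioligand binding with [3H]-8-OH-DPAT in membrane preparations from rat hippocampus. Affinity is expressed as pKi.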

[4] = molecular target: T3, Alpha-1B adrenergic receptor (Homo sapiens, UniProt P35368); assay: Displacement of [3H]prazosin from cloned human adrenergic alpha 1B receptor expressed in CHO cells; format: cell-based
T3 sequence (P35368 whole entry): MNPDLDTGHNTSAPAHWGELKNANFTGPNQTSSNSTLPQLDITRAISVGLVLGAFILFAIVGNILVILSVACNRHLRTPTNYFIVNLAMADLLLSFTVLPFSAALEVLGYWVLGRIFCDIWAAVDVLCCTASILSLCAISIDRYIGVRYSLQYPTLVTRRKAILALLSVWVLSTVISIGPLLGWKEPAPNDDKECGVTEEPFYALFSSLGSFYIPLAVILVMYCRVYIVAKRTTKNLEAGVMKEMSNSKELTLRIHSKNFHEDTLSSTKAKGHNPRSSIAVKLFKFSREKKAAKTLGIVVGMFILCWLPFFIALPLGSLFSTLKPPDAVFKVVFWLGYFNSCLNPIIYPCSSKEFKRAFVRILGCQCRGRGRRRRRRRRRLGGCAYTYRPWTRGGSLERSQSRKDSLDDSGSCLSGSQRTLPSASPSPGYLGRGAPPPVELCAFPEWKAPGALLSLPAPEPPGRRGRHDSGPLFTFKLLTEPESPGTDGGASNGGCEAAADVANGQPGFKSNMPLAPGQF
Method in brief: (§1)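 Radioligand binding with [3H]prazosin as the label. Membranes came from CHO cells expressing the cloned human receptor. Affinity is expressed as pKi.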

[5] = molecular target: T4, Alpha-1A adrenergic receptor (Homo sapiens, UniProt P35348); assay: Displacement of [3H]prazosin from cloned human adrenergic alpha 1A receptor expressed in CHO cells; format: cell-based; method in brief: as §1
T4 sequence (P35348 whole entry): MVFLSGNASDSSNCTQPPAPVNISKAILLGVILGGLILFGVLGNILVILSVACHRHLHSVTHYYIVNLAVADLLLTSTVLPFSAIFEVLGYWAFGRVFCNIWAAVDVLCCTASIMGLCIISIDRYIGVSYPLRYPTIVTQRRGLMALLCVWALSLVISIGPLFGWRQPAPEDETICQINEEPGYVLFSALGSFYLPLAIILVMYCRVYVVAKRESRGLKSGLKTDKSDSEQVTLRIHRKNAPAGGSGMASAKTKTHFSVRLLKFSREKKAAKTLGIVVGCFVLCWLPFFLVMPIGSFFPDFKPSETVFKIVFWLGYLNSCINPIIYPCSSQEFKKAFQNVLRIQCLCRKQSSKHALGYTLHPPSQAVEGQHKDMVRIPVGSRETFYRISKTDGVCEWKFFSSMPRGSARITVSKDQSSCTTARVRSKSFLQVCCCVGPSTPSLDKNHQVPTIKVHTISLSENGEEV

[6] = molecular target: T5, Alpha-1D adrenergic receptor (Homo sapiens, UniProt P25100); assay: Displacement of [3H]prazosin from cloned human adrenergic alpha 1D receptor expressed in CHO cells; format: cell-based; method in brief: as §1
T5 sequence (P25100 whole entry): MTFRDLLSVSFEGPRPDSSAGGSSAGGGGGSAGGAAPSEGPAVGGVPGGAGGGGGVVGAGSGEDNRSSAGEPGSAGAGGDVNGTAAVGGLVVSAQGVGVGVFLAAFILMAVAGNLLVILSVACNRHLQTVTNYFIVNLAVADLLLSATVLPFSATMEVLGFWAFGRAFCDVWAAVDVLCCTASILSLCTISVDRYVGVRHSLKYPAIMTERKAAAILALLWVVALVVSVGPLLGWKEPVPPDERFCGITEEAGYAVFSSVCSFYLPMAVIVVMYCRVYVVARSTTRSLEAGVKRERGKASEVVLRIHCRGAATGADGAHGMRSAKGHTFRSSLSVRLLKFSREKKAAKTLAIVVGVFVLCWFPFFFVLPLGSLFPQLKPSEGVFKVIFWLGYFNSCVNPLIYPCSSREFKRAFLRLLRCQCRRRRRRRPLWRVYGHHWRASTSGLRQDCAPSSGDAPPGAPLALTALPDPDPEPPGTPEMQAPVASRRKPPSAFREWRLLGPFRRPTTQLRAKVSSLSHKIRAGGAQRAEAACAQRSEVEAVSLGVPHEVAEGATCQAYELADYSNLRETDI

Chain of Alpha adrenergic receptor 1A and 1B (Rattus norvegicus) (P15823 whole entry, looked up, one chain of several): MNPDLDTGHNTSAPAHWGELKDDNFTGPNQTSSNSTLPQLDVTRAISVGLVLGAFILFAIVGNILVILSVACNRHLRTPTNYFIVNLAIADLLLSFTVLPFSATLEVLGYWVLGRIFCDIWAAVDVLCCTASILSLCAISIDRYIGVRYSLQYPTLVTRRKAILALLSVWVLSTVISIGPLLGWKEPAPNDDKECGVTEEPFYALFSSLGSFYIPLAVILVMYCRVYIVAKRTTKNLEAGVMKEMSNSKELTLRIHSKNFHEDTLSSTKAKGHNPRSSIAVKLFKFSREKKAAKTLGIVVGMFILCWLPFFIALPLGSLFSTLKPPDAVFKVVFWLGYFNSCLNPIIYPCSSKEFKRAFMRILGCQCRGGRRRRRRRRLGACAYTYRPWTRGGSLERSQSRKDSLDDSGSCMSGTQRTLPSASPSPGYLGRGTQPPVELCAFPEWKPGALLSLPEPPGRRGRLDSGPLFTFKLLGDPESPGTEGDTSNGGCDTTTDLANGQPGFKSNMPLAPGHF

SMILES | Selectivity ratio [1] | Kb [2] [nM] | Ki [3] [nM] | Ki [4] [nM] | Ki [5] [nM] | Ki [6] [nM]
COc1ccc2ccccc2c1OCCNC[C@H]1COc2ccccc2O1 | 0.2 | 1.1 | 11.2 | 15.8 | 1.58 | 6.61
COc1ccc(-c2ccccc2)cc1OCCNC[C@H]1COc2ccccc2O1 | < 0.01 | > 10000 | 52.5 | 11 | 5.62 | 15.1
COc1ccc2ccccc2c1OCCNC[C@@H]1COc2ccccc2O1 | 0.25 | 58.9 | 67.6 | 85.1 | 4.57 | 22.4
COc1cc(-c2ccccc2)ccc1OCCNC[C@H]1COc2ccccc2O1 | 0.17 | 759 | 74.1 | 186 | 87.1 | 214
COc1cccc(OC)c1OCCNC[C@H]1COc2cc3ccccc3cc2O1 | 0.7 | 3470 | 347 | 891 | 33.9 | 417
COc1cccc(OC)c1OCCNC[C@H]1COc2cc3c(cc2O1)CCCC3 | < 0.3 | > 10000 | 363 | 575 | 25.1 | 339
COc1cccc(-c2ccccc2)c1OCCNC[C@H]1COc2ccccc2O1 | 1.2 | 6.17 | 6.92 | 17.8 | 1.2 | 3.39
COc1ccc2ccccc2c1OCCNC[C@H]1COc2cc3c(cc2O1)CCCC3 | > 955 | 10.5 | 1700 | 372 | 66.1 | 148
COc1ccc2c(c1OCCNC[C@H]1COc3ccccc3O1)CCCC2 | 0.05 | 91.2 | 8.51 | 19.1 | 2.82 | 14.5
